# DDE Tn7 FP inh – inhibitors of Tn7 peptide binding to human fibrin DD(E); FP displacement of FITC-Tn7 peptide from fibrin DD(E); 0% = median of compound wells per plate; inhibition, % at 8.3 µM; hit rate 0.13% among 370,000; AID 720508;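 active means inhibition above the mean of compounds falling within the control limits plus 3 SD of them, cut at about 14% in these data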;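 further: 0% = plate median of compound wells and 100% = 10 µM Aha-Tn7 peptide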
# Target sequence (P02675 whole entry, looked up): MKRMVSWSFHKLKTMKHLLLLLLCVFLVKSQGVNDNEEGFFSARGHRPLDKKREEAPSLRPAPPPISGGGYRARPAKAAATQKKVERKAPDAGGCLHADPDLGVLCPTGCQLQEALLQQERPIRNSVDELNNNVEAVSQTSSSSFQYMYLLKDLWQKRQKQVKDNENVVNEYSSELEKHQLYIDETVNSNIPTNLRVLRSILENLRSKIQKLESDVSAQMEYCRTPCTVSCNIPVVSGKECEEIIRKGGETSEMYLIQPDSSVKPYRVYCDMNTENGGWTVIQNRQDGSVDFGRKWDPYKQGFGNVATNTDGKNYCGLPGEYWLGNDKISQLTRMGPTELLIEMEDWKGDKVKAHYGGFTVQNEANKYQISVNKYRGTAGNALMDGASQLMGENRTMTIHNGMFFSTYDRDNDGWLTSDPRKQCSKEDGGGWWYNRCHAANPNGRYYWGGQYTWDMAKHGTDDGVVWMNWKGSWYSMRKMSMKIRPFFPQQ
#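 Assay system: Human clot-derived fibrin DD(E) complex | Buffer or medium: Tris/NaCl/CaCl2 buffer, pH 7.8 | Repeats: One replicate per compound | Benchmarks: Aha-Tn7 high control | Measure: % inhibition scaled between sample-field median and high-control FP | Schedule: 10 min plus 3 h, room temperature | Signal: Fluorescence polarization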
# Arrestin-AP2 inh – human beta-arrestin and AP2 interaction inhibition | hit rate 0.31% among 340,000 | AID 504490 | FITC-arrestin peptide / GST-AP2 beads, flow cytometry; AP2 beta2 appendage carries R879A mutation | inhibition, % at 10 µM;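 active means inhibition above a set limit, near 3 SD of compounds lacking own fluorescence, cut at about 54% in these data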;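 further: plate controls were DMSO wells for no effect and 5 µM unlabelled arrestin peptide for full effect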
#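 System: GST-tagged AP2 beta2-adaptin appendage (R879A) on 4 µm glutathione beads / Reagent: FITC-arrestin peptide, 50 nM / Detection: HyperCyt-sampled flow cytometry, FL1 channel, ex 488/em 535 nm / Timing: 12 min plus 1 h, RT / Buffer or medium: PBS plus Tween 20 (0.05%) and BSA (0.1%)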
# CAL PDZ FP-1 – inhibitors of human CAL PDZ peptide binding; hit rate 0.02% among 330,000; purified CAL PDZ, TMR-peptide fluorescence polarization, 1 h; inhibition, % at 20 µM;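 active means highest replicate inhibition of at least 40%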;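 further: plate controls were DMSO neutral control wells for no effect and unlabeled competitor peptide control wells for full effect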
#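 Material: tagged CAL PDZ domain; buffer or medium: 25 mM sodium phosphate pH 7.4, 150 mM NaCl, TCEP, IgG, Thesit; compound dosing: single point, 20 µM; schedule: 1 h incubation at room temperature before polarization reading; measured by: FP readout, S and P plane fluorescence; read-out basis: percent inhibition from loss of millipolarization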
# CAL PDZ FP-2 – blocks peptide binding to the human CAL PDZ domain. inhibition, % at 24.9 µM. purified CAL PDZ, TMR-peptide fluorescence polarization, 1 h. Q9HD26. hit rate 0.92% among 300,000. AID 602252;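 active means mean inhibition of at least 30% with at least half of replicates also reaching 30%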;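 further: 0% = DMSO neutral control and 100% = excess unlabeled competitor peptide PRC23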
# DDE Tn6 FP inh – inhibitors of Tn6 peptide binding to human fibrin DD(E); P02675; Fibrin DD(E) TRITC-Tn6 fluorescence polarization displacement; AID 720509; inhibition, % at 8.3 µM; hit rate 0.21% among 370,000;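 active means inhibition above a per-campaign cutoff: mean of compounds within control limits plus 3 SD, cut at about 15% in these data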;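 further: 0% = median of all compound wells on the plate and 100% = blocking peptide control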
# Arr-AP2 CP1 – human beta-arrestin and AP2 interaction inhibition, cherry pick; shares compounds with Arrestin-AP2 inh; GST-AP2 beads, FITC arrestin peptide binding, flow cytometry; GST-fused beta2-adaptin appendage, R879A mutant; inhibition, % at 10 µM; hit rate 2% among 1,300; AID 504908;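 active means inhibition above a set limit, roughly 3 SD of non-fluorescent compound noise, cut at about 38% in these data; inactive means inhibition at or below that limit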;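 further: loss of bead fluorescence from 50 nM FITC arrestin peptide bound to appendage; 0% = negative control wells and 100% = excess unlabelled arrestin peptide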
# GST-FITC bead – counter-screen for beta-arrestin AP2 inhibitors: GST-GSH bead binding; hit rate 2% among 1,300; GST-fluorescein binding to GSH beads, fluorescence; inhibition, % at 10 µM; shares compounds with Arrestin-AP2 inh;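 active means inhibition above 50%, about 3 SD of the inhibition seen with non-fluorescent compounds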;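 further: fluorescein maleimide labelled GST captured on 4 micron glutathione beads; higher means more loss of bead fluorescence from quenching or blocked binding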
# An asterisk follows results filed as active; . = no result shown. An excerpt weighted towards active compounds, which were near 1.4% of everything screened.
SMILES,DDE Tn7 FP inh,Arrestin-AP2 inh,CAL PDZ FP-1,CAL PDZ FP-2,DDE Tn6 FP inh,Arr-AP2 CP1,GST-FITC bead
Cc1ccc(CN2C(=O)CCC2C(=O)NCCCN2CCCC(C)C2)cc1 (stereo not given),1.1,1.7,-1.9,-2.2,3.0,-11.2,-8.5
CN1C(=O)c2cc(NC(=O)Nc3ccccc3F)ccc2OC[C@H]2O[C@@H](CC(=O)NCc3ccc(-c4ccccc4)cc3)CC[C@@H]21,-5.3,.,.,.,-1.1,.,.
O=C(N/C=C/n1cnc2cc(C(F)(F)F)ccc21)c1ccc(F)cc1,-1.3,.,.,.,-3.1,.,.
COc1ccc2c(c1)S/C(=C\C(=O)c1ccncc1)N2C,13.4,91.4*,0.7,-2.2,-0.8,4.8,-2.3
Cc1cc(NS(=O)(=O)c2ccc(NC(=O)CSc3nnc(SCc4ccc(Cl)cc4)s3)cc2)nc(C)n1,3.0,.,.,.,-3.3,.,.
Cc1cccc(-c2cccc3c4c([nH]c23)[C@@H]2C[C@H](N(C)C(=O)c3ccco3)[C@H]([C@H](C)O)C(=O)N2CC4)c1,-3.2,.,.,.,0.1,.,.
COC(=O)[C@H](CC(C)C)N(CCCc1cn(Cc2ccc(C)cc2)nn1)S(=O)(=O)c1ccccc1Br,-4.5,.,.,.,0.0,.,.
O=C(Nc1ccc(F)cc1)Nc1nnc(COc2ccccc2F)s1,-8.5,105.7*,-3.0,-10.5,-10.4,-7.8,34.3
CCOC(=O)c1c(-c2cccs2)csc1NC(=O)COC(=O)c1c(C)noc1C,1.6,55.2*,-0.9,.,1.4,3.2,5.1
CCN(C(=O)CN1C(=O)S/C(=C\c2ccc(F)cc2)C1=O)C1CCS(=O)(=O)C1 (stereo not given),1.6,34.8,-1.1,4.1,1.3,.,.
Cc1c(C(=O)c2ccc(F)cc2F)c2ccccn2c1CCC#N,3.4,61.8*,-3.2,-0.8,4.8,2.8,-4.6
COc1ccc(NC(=O)c2cccc(S(=O)(=O)N3CCOCC3)c2)cc1,-8.7,61.4*,-2.8,-6.1,-8.2,-6.1,-5.6
COc1ccc(-n2c(SCC(=O)Nc3cc(C)c(NC(=O)c4ccccc4)cc3OC)nnc2-c2ccco2)cc1,-8.6,.,.,.,1.3,.,.
COc1ccc(S[C@]2(C(=O)N3CCOCC3)CC(=O)N(c3ccc(C#N)cc3)[C@@H]2c2ccc(OC)cc2)cc1,0.4,.,.,.,-6.0,.,.
COC(=O)[C@]12C[C@H](CC(=O)N3CCSCC3)C(=O)N(Cc3ccc(Cl)cc3Cl)C1=C[C@H](COCc1ccccc1)O[C@@H]2C,1.3,.,.,.,-0.7,.,.
C=CCN1[C@H](Cc2ccccc2)COc2cccc(N3CCSCC3)c2S1(=O)=O,-5.4,.,.,.,10.0,.,.
CC(C)C(=O)N[C@H]1[C@H](O)CCC[C@]12C(=O)N(Cc1ccccc1)c1ccccc12,-0.8,.,.,.,-8.9,.,.
CCN(CC)S(=O)(=O)c1ccc(N2CCOCC2)c(NC(=O)c2cccc3ccccc23)c1,3.6,14.0,-0.1,1.5,4.2,.,.
C=CCN=C1NC(c2cccc(F)c2)C(C(=O)OC)=C(C)N1Cc1cccc(C(F)(F)F)c1 (stereo not given),-0.4,.,.,.,-1.2,.,.
CCN(CC)C(=O)Nc1c(C)n(C)n(-c2ccccc2)c1=O,2.3,65.0*,-0.4,-2.3,-1.4,0.2,-3.0
CCCCn1c(N)c(N(CCOC)C(=O)COC(=O)COc2ccccc2C#N)c(=O)[nH]c1=O,4.0,56.5*,-2.2,-3.7,4.3,18.8,3.4
Cc1cc(C)c2c(=O)[nH]c(SCC(=O)Nc3ccccc3)nc2n1,-8.8,31.8,-0.3,.,-2.3,.,.
O=C(C[C@H]1C[C@H](C(=O)N2CCCCC2)[C@@]2(CCc3ccccc3)c3[nH]c4cc(-c5ccco5)ccc4c3CCN2C1=O)NCCC1=CCCCC1,.,57.2*,-0.6,-2.3,.,-2.8,-5.7
CCOC(=O)Cc1nc(N2CCN(CCO)CC2)c2c(C)c(C(=O)OCC)sc2n1,-6.0,.,.,.,7.6,.,.
c1ccc(-c2c(-c3ccccc3)n(Cc3ccco3)c3ncnc(NCCCn4ccnc4)c23)cc1,1.6,-6.9,-1.2,-3.2,6.1,.,.
SMILES,DDE Tn7 FP inh,Arrestin-AP2 inh,CAL PDZ FP-1,CAL PDZ FP-2,DDE Tn6 FP inh,Arr-AP2 CP1,GST-FITC bead
O=C(COC(=O)c1ccccn1)c1ccc(Br)cc1,-6.4,-11.5,-1.4,-3.0,6.8,.,.
CN(CC(=O)NCCCN1CCOCC1)S(=O)(=O)c1cc(Cl)ccc1Cl,1.1,63.7*,-3.6,-1.0,5.6,9.3,-2.2
COc1ccc(C(=O)COC(=O)c2ccccn2)cc1OC,-0.1,56.4*,-0.1,0.5,-5.5,-2.4,2.9
N#Cc1ccc(NCCCN2CCC(C(O)(c3ccccc3)c3ccccc3)CC2)cc1,-0.9,.,.,.,11.6,.,.
CCOc1ccc(NC(=O)CC2C(=O)N(c3ccc(OC)cc3)C(=O)N2CCc2ccc(OC)c(OC)c2)cc1 (stereo not given),2.9,55.8*,-1.4,-0.6,-1.9,0.2,-0.7
COC(=O)C(N)Cc1ccc(O)c(O)c1 (stereo not given),-0.9,80.8*,-0.2,-2.4,2.8,8.9,-6.9
CCN(C(=O)CSc1nc2ccccc2[nH]1)C1CCS(=O)(=O)C1 (stereo not given),4.0,54.4*,-1.2,1.6,-1.4,-5.8,-6.5
COC(=O)c1cc(-c2cnc(OC)nc2OC)c(=O)n2c1CCC2,5.9,.,.,.,-3.2,.,.
COc1ccc2c(c1)CNC2CS(=O)(=O)NCc1ccccc1 (stereo not given),-2.6,.,.,.,1.6,.,.
Nc1c(N(CCC2=CCCCC2)C(=O)COc2ccc(F)cc2)c(=O)[nH]c(=O)n1Cc1ccccc1,.,-1.6,-1.8,11.6,.,.,.
COCCCn1c(C)nnc1SCC(=O)NCc1ccco1,-2.9,54.5*,-0.9,-4.0,1.7,5.8,0.1
CCC(C)(C)NC(=O)C(c1cccnc1)N(C(=O)c1csnn1)c1ccccc1 (stereo not given),0.5,54.2*,-2.6,1.5,1.6,0.3,-8.1
COC(=O)C1CN(Cc2ccc(Cl)cc2)CCS(=O)(=O)N1Cc1cn(Cc2ccc(F)cc2)nn1 (stereo not given),-0.5,.,.,.,3.1,.,.
Clc1ccc(-c2csc(N/N=C/c3ccc4c(c3)OCO4)n2)cc1,0.7,79.1*,-2.4,0.8,3.7,-2.5,1.2
O=C(NC(=S)Nc1ccc(F)c(Cl)c1)C1CC1,7.4,25.6,-1.7,-2.9,3.4,.,.
O=C(CN1C(=O)COc2ccccc21)NCCCN1CCCC1,3.0,63.8*,-1.4,-2.2,-1.1,-2.2,-6.5
O=C(Nc1ccncc1)c1cc(C2CCCCN2C(=O)CCCc2ccccc2)on1 (stereo not given),4.2,.,.,.,0.3,.,.
O=C(Nc1ccc2c(c1)Cc1ccccc1-2)NC1CCCCN(Cc2ccc(Cl)cc2)C1=O (stereo not given),8.7,.,.,.,-2.8,.,.
O=C(CNC(=S)NC(=O)c1ccccc1Br)c1ccccc1,-0.1,102.3*,-3.4,-2.3,9.7,27.4,9.6

# Source: PubChem BioAssay
